The record followed here is ChEMBL document CHEMBL4330084, “Development of posaconazole-based analogues as hedgehog signaling pathway inhibitors” (Eur J Med Chem, 2019).

pIC50: −log10 of the molar value. Values after ≈ are worked out from the molar mass of the structure shown. Where only a bound is given, the exact number is not on record here.

For one series, the target named is Cytochrome P450 3A4 (Homo sapiens, UniProt P08684). As to the kind of experiment: Inhibition of CYP3A4 in human liver microsomes by LC-MS/MS analysis.
Sequence of Cytochrome P450 3A4 (P08684 whole entry): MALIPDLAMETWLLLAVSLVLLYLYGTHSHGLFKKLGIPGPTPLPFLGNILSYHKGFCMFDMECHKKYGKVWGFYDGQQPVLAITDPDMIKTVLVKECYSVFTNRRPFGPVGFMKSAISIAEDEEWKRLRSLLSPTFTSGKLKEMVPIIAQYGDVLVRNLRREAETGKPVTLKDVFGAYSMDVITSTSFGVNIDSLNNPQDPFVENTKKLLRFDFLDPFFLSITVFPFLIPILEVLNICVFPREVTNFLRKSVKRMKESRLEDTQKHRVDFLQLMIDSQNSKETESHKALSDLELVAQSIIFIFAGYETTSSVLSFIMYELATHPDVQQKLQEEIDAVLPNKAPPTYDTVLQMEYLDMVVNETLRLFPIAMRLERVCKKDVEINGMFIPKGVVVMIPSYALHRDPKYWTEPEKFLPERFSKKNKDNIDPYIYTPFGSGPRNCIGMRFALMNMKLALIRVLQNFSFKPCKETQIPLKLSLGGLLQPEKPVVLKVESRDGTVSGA
For series [1] the following is noted: human, microsomes, 1 µM.
Series [2] can be described thus: Half life in human liver microsomes at 1 uM by LC-MS/MS analysis. A general note: Liver microsomes are vesicles of endoplasmic reticulum, rich in cytochrome P450 enzymes.
A short description of series [3]: Inhibition of hedgehog signaling pathway in mouse ASZ cells assessed as decrease in Gli1 mRNA expression after 48 hrs by qRT-PCR analysis. Type of series: cell-based. A digest of the protocol: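 Murine BCC line ASZ (Ptch+/-), 80% confluent, seeded at 10,000 cells/well in 154CF medium (2% FBS), 24 h, then serum-free medium 24 h (37°C, 5% CO2). Treated 48 h with compound at 10–0.001 μM or DMSO vehicle. Gli1 mRNA measured by qRT-PCR against actin B internal control; concentrations lowering actin B were excluded. IC50 as mean ± SEM, repeat experiments in triplicate.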
(In general: Real-time PCR tracks product formation cycle by cycle.)

A further series addresses hERG (KCNH2) (Homo sapiens, UniProt Q12809). The series is described as follows: Inhibition of human ERG expressed in CHO cells at 25 uM by electrophysiology assay relative to control. Format: cell-based. Particulars: CHO cells expressing human ERG.
Series [4] can be described thus: Kinetic solubility of compound in pH 7.4 PBS by LC-MS/MS analysis. Format: physicochemical. The following applies: for solubility kinetic: PBS, read-out: Kinetic_solubility. A digest of the protocol: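 Kinetic solubility in PBS, pH 7.4; run by a CRO (Pharmaron or Cyprotex) under its standard protocol.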
Series [5] is filed under the species Mus musculus. As to the kind of experiment: Inhibition of hedgehog signaling pathway in hedgehog-dependent mouse Ptch-CKO cells assessed as inhibition of cell growth.
Series [6] is filed under the species Mus musculus. The series is described as follows: Potency index, ratio of IC50 for PSZ to IC50 for test compound for inhibition of hedgehog signaling pathway in mouse ASZ cells assessed as decrease in Gli1 mRNA expression after 48 hrs by qRT-PCR analysis. Format: cell-based.

Sequence of hERG (KCNH2) (Q12809 whole entry): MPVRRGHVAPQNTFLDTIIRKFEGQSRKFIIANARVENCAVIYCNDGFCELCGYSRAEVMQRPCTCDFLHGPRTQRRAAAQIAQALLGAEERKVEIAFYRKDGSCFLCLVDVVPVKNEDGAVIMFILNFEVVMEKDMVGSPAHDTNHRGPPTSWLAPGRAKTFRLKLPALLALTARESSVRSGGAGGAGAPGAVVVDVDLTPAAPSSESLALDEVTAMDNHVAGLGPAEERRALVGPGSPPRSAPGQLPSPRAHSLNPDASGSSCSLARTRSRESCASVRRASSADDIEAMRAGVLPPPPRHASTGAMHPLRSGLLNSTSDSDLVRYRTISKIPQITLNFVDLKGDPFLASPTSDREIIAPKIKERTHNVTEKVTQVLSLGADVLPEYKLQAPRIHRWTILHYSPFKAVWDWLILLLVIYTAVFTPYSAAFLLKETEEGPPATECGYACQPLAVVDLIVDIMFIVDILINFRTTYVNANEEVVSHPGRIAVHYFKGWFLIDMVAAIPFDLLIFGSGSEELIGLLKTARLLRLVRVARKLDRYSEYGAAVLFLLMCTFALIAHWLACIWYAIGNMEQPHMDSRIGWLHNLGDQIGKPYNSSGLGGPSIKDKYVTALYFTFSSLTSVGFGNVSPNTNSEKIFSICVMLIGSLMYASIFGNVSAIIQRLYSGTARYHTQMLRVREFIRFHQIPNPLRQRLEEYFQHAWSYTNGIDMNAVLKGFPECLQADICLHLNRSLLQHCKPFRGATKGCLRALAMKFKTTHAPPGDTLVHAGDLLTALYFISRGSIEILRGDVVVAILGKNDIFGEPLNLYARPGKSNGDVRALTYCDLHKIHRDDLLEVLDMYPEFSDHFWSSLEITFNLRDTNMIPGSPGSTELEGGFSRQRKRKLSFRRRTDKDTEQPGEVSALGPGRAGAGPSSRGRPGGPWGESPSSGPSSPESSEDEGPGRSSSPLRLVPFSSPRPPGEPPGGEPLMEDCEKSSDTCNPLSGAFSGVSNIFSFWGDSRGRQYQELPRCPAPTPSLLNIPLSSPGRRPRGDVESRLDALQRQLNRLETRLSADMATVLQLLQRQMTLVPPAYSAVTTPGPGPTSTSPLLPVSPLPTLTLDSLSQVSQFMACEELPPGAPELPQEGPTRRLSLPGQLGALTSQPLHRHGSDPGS

By pIC50 is commonly meant the IC50 on a negative log10 scale, so that one unit is a factor of ten. As usually defined, the inhibition is the drop in the measured response relative to a control, in per cent. A low value points to a weak effect. For the molecule `CC(=O)c1cccc(C(=O)Nc2ccc(N3CCN(c4ccc(OC[C@@H]5CO[C@@](C)(c6ccc(F)cc6F)C5)cc4)CC3)cc2)c1`, the pIC50 on Cytochrome P450 3A4 was below 4.70; in series [3] it was 7.62. In series [1], this molecule gave a CLH of 20 µL/min/mg. Further, the t1/2 in series [2] was found to be 1.92 h. This molecule also displayed an inhibition at 25 µM at hERG (KCNH2) of 4.2%. Also, the solubility kinetic in series [4] was determined as 3.13 µM (≈ 1.96 µg/mL).
`CC[C@@H]([C@H](C)O)n1ncn(-c2ccc(N3CCN(c4ccc(OC[C@@H]5CO[C@@](Cn6cncn6)(c6ccc(F)cc6F)C5)cc4)CC3)cc2)c1=O` [POSACONAZOLE]: in series [1], the CLH stood at 21.5 µL/min/mg. The same molecule returned a t1/2 in series [2] of 1.8 h. Further, the pIC50 in series [3] is 6.30. For the same molecule, testing at 25 µM against hERG (KCNH2) gave an inhibition of 14.7%. The molecule further had a Kinetic_solubility in series [4] (buffer) of 0.781 µM.
`C[C@]1(c2ccc(F)cc2F)C[C@H](COc2ccc(N3CCN(c4ccc(NC(=O)c5cccc(O)c5)cc4)CC3)cc2)CO1` showed a CLH in series [1] of 2.23 µL/min/mg. The same molecule yielded a t1/2 in series [2] above 3 h. In addition, the pIC50 in series [3] is 6.72. Also, the solubility kinetic in series [4] stood at 3.13 µM (≈ 1.88 µg/mL).
For the molecule `CC1(c2ccc(Cl)cc2Cl)OCC(COc2ccc(N3CCN(c4ccc(-n5cnn(CCC(=O)O)c5=O)cc4)CC3)cc2)O1` (centres undefined), the results for the pIC50 (against Cytochrome P450 3A4; in series [3]) were below 4.70 and 7.92, respectively. This molecule also displayed an inhibition at 25 µM at hERG (KCNH2) of 3.6%. In addition, the solubility kinetic in series [4] worked out at 0.781 µM (≈ 0.511 µg/mL).
On to `C[C@]1(c2ccc(F)cc2F)C[C@H](COc2ccc(N3CCN(c4ccc(N)cc4)CC3)cc2)CO1`, for which the pIC50 in series [3] was 6.48.
Take `C[C@]1(c2ccc(F)cc2F)C[C@H](COc2ccc(N3CCN(c4ccc(NC(=O)Oc5ccccc5)cc4)CC3)cc2)CO1`: the pIC50 in series [3] is below 5.00.
Turning to `C[C@]1(c2ccc(F)cc2F)C[C@H](COc2ccc(N3CCN(c4ccc(-n5cnn(CCCO)c5=O)cc4)CC3)cc2)CO1`, in series [3], the pIC50 is 7.70. Besides, the solubility kinetic in series [4] came to 1.56 µM (≈ 0.945 µg/mL).
As to `C[C@]1(c2ccc(F)cc2F)C[C@H](COc2ccc(N3CCN(c4ccc([N+](=O)[O-])cc4)CC3)cc2)CO1`, the pIC50 in series [3] was 6.13.
Still for that read-out and setting: the figure for `C[C@]1(c2ccc(F)cc2F)C[C@H](COc2ccc(N3CCN(c4ccc(-n5cn[nH]c5=O)cc4)CC3)cc2)CO1` is 6.72; for `C[C@]1(c2ccc(F)cc2F)C[C@H](COc2ccc(N3CCN(c4ccc(-n5cnn(CC(=O)O)c5=O)cc4)CC3)cc2)CO1` it is 6.82; for `C[C@]1(c2ccc(F)cc2F)C[C@H](COc2ccc(N3CCN(c4ccc(-n5cnn(CCC(=O)O)c5=O)cc4)CC3)cc2)CO1` it is 7.49.
For the molecule `C[C@]1(c2ccc(F)cc2F)C[C@H](COc2ccc(N3CCN(c4ccc(NC(=O)NN)cc4)CC3)cc2)CO1`, in series [3], the pIC50 is 6.66.
By GI50 is commonly meant the concentration that inhibits growth by half. Regarding `CC[C@@H](C)n1ncn(-c2ccc(N3CCN(c4ccc(OC[C@@H]5CO[C@@](C)(c6ccc(F)cc6F)C5)cc4)CC3)cc2)c1=O`, the pIC50 against Cytochrome P450 3A4 was below 4.70; in series [3], 6.72. In addition, the concentration for 50% growth inhibition (GI50) in the series filed under Mus musculus [5] came out at 610 nM. In addition, the CLH in series [1] is 37.4 µL/min/mg. Also, the t1/2 in series [2] came to 1.03 h. The Ratio IC50 in the series listed under Mus musculus [6] turned out to be 2.5.
`CCC(C)n1ncn(-c2ccc(N3CCN(c4ccc(OCC5COC(Cn6cncn6)(c6ccc(Cl)cc6Cl)O5)cc4)CC3)cc2)c1=O` (centres undefined) [ITRACONAZOLE] displayed a t1/2 in series [2] of 0.45 h. Moreover, the inhibition at 25 µM against hERG (KCNH2) is below 1%. Also, the solubility kinetic in series [4] was 0.8 µM (≈ 0.565 µg/mL).
Regarding `C[C@]1(c2ccc(F)cc2F)C[C@H](COc2ccc(N3CCN(c4ccc(NC(=O)c5cccnc5)cc4)CC3)cc2)CO1`, in series [3], the pIC50 is below 5.00. In addition, the solubility kinetic in series [4] came to 1.56 µM (≈ 0.912 µg/mL).
